Results on 18 compounds are retold here after ChEMBL document CHEMBL3259647, “Design, synthesis, and biological evaluation of potent dual agonists of nuclear and membrane bile acid receptors” (J Med Chem, 2014).

Calls of active or inactive are those of the source. No cut-off for these calls is given here.

One assay deals with HEK-293T. Put plainly: Induction of cAMP production in GP-BAR1-deficient HEK293T cells at 10 uM by cAMP responsive element containing luciferase reporter gene assay. Format: functional, cell-based. The settings on record: Homo sapiens. An outline of the steps: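 Control transfection of HEK-293T with only the pGL4.29 CRE-luciferase and pGL4.70 Renilla vectors, without GP-BAR1. 24 h after transfection, cells exposed 18 h to 10 μM compound. Luciferase normalized to Renilla.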
A general note: Changes in cAMP serve as a functional read-out for many G protein-coupled receptors.

In assay [1] the target is T1, Bile acid receptor (Homo sapiens) (UniProt Q96RI1).
T1 sequence (whole entry): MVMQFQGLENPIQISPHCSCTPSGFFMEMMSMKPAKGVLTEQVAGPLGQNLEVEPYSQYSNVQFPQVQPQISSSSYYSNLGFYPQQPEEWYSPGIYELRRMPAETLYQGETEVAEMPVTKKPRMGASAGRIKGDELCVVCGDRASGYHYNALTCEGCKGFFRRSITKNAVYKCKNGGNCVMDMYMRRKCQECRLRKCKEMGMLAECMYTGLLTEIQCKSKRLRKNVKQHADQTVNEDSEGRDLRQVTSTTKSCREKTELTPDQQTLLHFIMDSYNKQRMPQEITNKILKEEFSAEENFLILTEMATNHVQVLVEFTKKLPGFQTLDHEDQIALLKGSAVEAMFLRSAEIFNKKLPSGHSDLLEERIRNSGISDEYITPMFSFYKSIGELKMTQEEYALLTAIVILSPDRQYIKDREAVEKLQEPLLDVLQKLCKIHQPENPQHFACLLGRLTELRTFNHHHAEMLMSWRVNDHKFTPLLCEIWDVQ
As to the kind of experiment: Antagonist activity at human FXR transfected in human HepG2 cells assessed as supression of CDCA-induced transcriptional activity at 50 uM by beta-galactosidase reporter gene assay. Format: cell-based. A digest of the protocol: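 HepG2 cells (MEM with Earle's salts, 10% FBS, 37 °C; 5 × 10⁴ cells/well) transfected with pSG5-FXR, pSG5-RXR, pCMV-βgal and p(hsp27)-TK-LUC IR1 reporter. 24 h post-transfection, treated 18 h with 10 μM CDCA plus 50 μM compound. Luciferase in lysates normalized to β-galactosidase activity. Statistics versus CDCA alone.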
In general terms: Reporter assays use an easily measured gene product as a stand-in for the process of interest.

The target in assay [2] is T1, Bile acid receptor (Homo sapiens). Put plainly: Transactivation of human FXR transfected in human HepG2 cells at 10 uM by beta-galactosidase reporter gene assay. Format: cell-based. A digest of the protocol: (§1)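 HepG2 cells were grown at 37 °C in MEM with Earle's salts and 10% FBS, then plated at 5 × 10⁴ cells/well. They were transfected with pSG5-FXR, pSG5-RXR, pCMV-β-gal and the IR1 reporter p(hsp27)-TK-LUC, and stimulated 18 h starting 24 h post-transfection. Lines 2 and 3 give the test levels. CDCA 10 μM was the positive control. Luciferase was normalized to β-galactosidase.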

Assay [3] has as its target T2, G-protein coupled bile acid receptor 1 (Homo sapiens) (UniProt Q8TDU6).
T2 sequence (whole entry): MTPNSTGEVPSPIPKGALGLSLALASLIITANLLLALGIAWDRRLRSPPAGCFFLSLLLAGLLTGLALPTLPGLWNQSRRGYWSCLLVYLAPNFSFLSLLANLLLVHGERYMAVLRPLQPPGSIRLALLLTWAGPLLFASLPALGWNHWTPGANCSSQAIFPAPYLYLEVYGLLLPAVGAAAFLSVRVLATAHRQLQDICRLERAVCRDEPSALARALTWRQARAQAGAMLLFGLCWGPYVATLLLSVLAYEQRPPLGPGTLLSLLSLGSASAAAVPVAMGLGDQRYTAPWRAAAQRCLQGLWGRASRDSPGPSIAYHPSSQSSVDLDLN
As to the kind of experiment: Transactivation of human GP-BAR1 transfected in HEK293T cells assessed as induction of intracellular cAMP production at 10 uM after 18 hrs by cAMP responsive element containing luciferase reporter gene assay. The settings on record: HEK-293T. Format: functional, cell-based. A digest of the protocol: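 HEK-293T co-transfected with human GP-BAR1 and a CRE-driven luciferase reporter. Stimulated 24 h post-transfection for 18 h at 10 μM. TLCA 10 μM as receptor-dependent reference; forskolin 10 μM as receptor-independent cAMP control. Luciferase normalized to Renilla; mean ± standard error.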

Assay [4] addresses T3, G-protein coupled bile acid receptor 1 (Mus musculus) (UniProt Q80SS6).
T3 sequence (whole entry): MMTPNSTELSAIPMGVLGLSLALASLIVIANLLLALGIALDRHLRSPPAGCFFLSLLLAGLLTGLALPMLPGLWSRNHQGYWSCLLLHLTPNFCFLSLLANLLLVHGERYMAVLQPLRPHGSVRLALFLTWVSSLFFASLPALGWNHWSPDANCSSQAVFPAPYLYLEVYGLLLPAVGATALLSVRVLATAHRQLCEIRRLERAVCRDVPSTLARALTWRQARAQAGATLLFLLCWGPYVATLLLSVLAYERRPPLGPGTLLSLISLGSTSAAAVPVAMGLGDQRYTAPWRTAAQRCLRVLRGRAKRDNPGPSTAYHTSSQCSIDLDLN
Put plainly: Agonist activity at GP-BAR1 in mouse GLUTag cells assessed as increase in intracellular cAMP level. Format: functional, cell-based. A digest of the protocol: (§2)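 GLUTag enteroendocrine cells measuring intracellular cAMP generation and GLP-1 released into supernatant. Values are the mean ± SE of four to five experiments; significance is versus untreated cells.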

Assay [5] deals with T3, G-protein coupled bile acid receptor 1 (Mus musculus). Put plainly: Agonist activity at GP-BAR1 in mouse GLUTag cells assessed as increase in GLP-1 release. Format: cell-based. A digest of the protocol:
as §2

A further assay concerns Hepatocyte. As to the kind of experiment: Upregulation of BESP mRNA expression in mouse primary hepatocytes isolated from FXR deficient mouse. The assay is classed as functional, cell-based. An outline of the steps: (§3)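 Hepatocytes from wild-type or FXR−/− mice were analysed by real-time PCR for BSEP mRNA, as a measure of FXR-dependent target gene induction. Data are the mean SE of four experiments.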

For assay [6], the target named is T4, Bile acid receptor (Mus musculus) (UniProt Q60641).
T4 sequence (whole entry): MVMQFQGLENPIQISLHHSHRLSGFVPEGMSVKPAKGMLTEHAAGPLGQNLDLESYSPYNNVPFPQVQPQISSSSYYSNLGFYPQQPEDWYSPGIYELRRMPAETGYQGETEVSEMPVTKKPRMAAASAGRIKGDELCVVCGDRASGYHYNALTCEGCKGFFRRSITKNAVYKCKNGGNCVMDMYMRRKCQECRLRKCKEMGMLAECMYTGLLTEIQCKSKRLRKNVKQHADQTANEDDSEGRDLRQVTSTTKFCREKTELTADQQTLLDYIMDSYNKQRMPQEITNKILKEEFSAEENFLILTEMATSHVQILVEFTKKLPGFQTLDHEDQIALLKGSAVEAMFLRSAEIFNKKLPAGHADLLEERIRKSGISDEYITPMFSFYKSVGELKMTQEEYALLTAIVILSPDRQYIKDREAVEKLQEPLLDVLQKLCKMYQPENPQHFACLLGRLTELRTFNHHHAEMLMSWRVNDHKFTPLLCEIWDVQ
Put plainly: Agonist activity at FXR in mouse primary hepatocytes assessed as upregulation of BESP mRNA expression. The assay is classed as cell-based. The settings on record: Hepatocyte. A digest of the protocol: as §3

Assay [7] addresses T1, Bile acid receptor (Homo sapiens). Put plainly: Transactivation of human FXR transfected in human HepG2 cells at 1 to 10 uM by beta-galactosidase reporter gene assay. Format: cell-based. An outline of the steps:
as §1

For the compound `C[C@H](CCCCCOS(=O)(=O)O)[C@H]1CC[C@H]2[C@@H]3[C@@H](O)C[C@@H]4C[C@H](OS(=O)(=O)O)CC[C@]4(C)[C@H]3CC[C@]12C`, the result (in the assay with HEK-293T; in assay [1]) was inactive.

Regarding `C[C@H](CCCOS(=O)(=O)O)[C@H]1CC[C@H]2[C@@H]3[C@@H](O)C[C@@H]4C[C@H](OS(=O)(=O)O)CC[C@]4(C)[C@H]3CC[C@]12C`, the result (with HEK-293T; in assay [1]) was inactive.

For `C[C@H](CCCCCOS(=O)(=O)O)[C@H]1CC[C@H]2[C@@H]3[C@H](O)C[C@@H]4C[C@H](O)CC[C@]4(C)[C@H]3CC[C@]12C`, the outcome with HEK-293T was inactive. The outcome in assay [2] and in assay [3] was Active.

Take `C[C@H](CCC(=O)NCCOS(=O)(=O)O)[C@H]1CC[C@H]2[C@@H]3CC[C@@H]4C[C@H](O)CC[C@]4(C)[C@H]3CC[C@]12C`: the result in [4], in assay [5] and in assay [3] was Active.

On to `C[C@H](CCCCCOS(=O)(=O)O)[C@H]1CC[C@H]2[C@@H]3[C@@H](OS(=O)(=O)O)C[C@@H]4C[C@H](OS(=O)(=O)O)CC[C@]4(C)[C@H]3CC[C@]12C`, for which the outcome (in the assay with HEK-293T; in [1]) was inactive.

For the compound `C[C@H](CCC(=O)O)[C@H]1CC[C@H]2[C@@H]3[C@H](O)C[C@@H]4C[C@H](O)CC[C@]4(C)[C@H]3CC[C@]12C`, the result with HEK-293T was inactive.

As for `CC[C@H]1[C@@H](O)[C@@H]2[C@H](CC[C@]3(C)[C@@H]([C@H](C)CCC(=O)O)CC[C@@H]23)[C@@]2(C)CC[C@@H](O)C[C@@H]12`, the result in the assay on HEK-293T and in the assay with Hepatocyte was inactive. In addition, the result in assay [2], in assay [4], in assay [5] and in assay [6] was Active.

In the case of `CC[C@H]1[C@@H](OS(=O)(=O)O)[C@@H]2[C@H](CC[C@]3(C)[C@@H]([C@H](C)CCCOS(=O)(=O)O)CC[C@@H]23)[C@@]2(C)CC[C@@H](OS(=O)(=O)O)C[C@@H]12`, the result (in the assay with HEK-293T; in assay [1]) was inactive.

On to `C[C@H](CCCOS(=O)(=O)O)[C@H]1CC[C@H]2[C@@H]3[C@H](O)C[C@@H]4C[C@H](O)CC[C@]4(C)[C@H]3CC[C@]12C`, for which the result (in the assay with HEK-293T; in assay [1]) was inactive.

`C[C@H](CCCOS(=O)(=O)O)[C@H]1CC[C@H]2[C@@H]3[C@H](OS(=O)(=O)O)C[C@@H]4C[C@H](OS(=O)(=O)O)CC[C@]4(C)[C@H]3CC[C@]12C`: the result (in the assay with HEK-293T; in assay [1]) was inactive.

Take `C[C@H](CCCO)[C@H]1CC[C@H]2[C@@H]3[C@@H](O)C[C@@H]4C[C@H](OS(=O)(=O)O)CC[C@]4(C)[C@H]3CC[C@]12C`: the result (with HEK-293T; in assay [1]) was inactive.

With `CC[C@H]1[C@@H](O)[C@@H]2[C@H](CC[C@]3(C)[C@@H]([C@H](C)CCOS(=O)(=O)O)CC[C@@H]23)[C@@]2(C)CC[C@@H](O)C[C@@H]12`, the result with HEK-293T was inactive. Moreover, in assay [7], the outcome was Active.

In the case of `C[C@H](CCCOS(=O)(=O)O)[C@H]1CC[C@H]2[C@@H]3[C@@H](OS(=O)(=O)O)C[C@@H]4C[C@H](OS(=O)(=O)O)CC[C@]4(C)[C@H]3CC[C@]12C`, the outcome (with HEK-293T; in assay [1]) was inactive.

For the compound `C[C@H](CCCCCOS(=O)(=O)O)[C@H]1CC[C@H]2[C@@H]3[C@@H](O)C[C@@H]4C[C@H](O)CC[C@]4(C)[C@H]3CC[C@]12C`, the result (in the assay on HEK-293T; in [1]) was inactive.

`C[C@H](CCCOS(=O)(=O)O)[C@H]1CC[C@H]2[C@@H]3[C@@H](O)C[C@@H]4C[C@H](O)CC[C@]4(C)[C@H]3CC[C@]12C`: the outcome (in the assay on HEK-293T; in assay [1]) was inactive.

Consider `CC[C@H]1[C@@H](OS(=O)(=O)O)[C@@H]2[C@H](CC[C@]3(C)[C@@H]([C@H](C)CCOS(=O)(=O)O)CC[C@@H]23)[C@@]2(C)CC[C@@H](OS(=O)(=O)O)C[C@@H]12`, for which the result (with HEK-293T; in assay [1]) was inactive.

As for `C[C@H](CCCCCOS(=O)(=O)O)[C@H]1CC[C@H]2[C@@H]3[C@H](OS(=O)(=O)O)C[C@@H]4C[C@H](OS(=O)(=O)O)CC[C@]4(C)[C@H]3CC[C@]12C`, the result (in the assay on HEK-293T; in [1]) was inactive.

With `C=C[C@@]1(C)CC(=O)[C@]2(O)[C@@]3(C)[C@@H](O)CCC(C)(C)[C@@H]3[C@H](O)[C@H](OC(C)=O)[C@@]2(C)O1`, the outcome in the assay with HEK-293T was Active.
